Results reported in ChEMBL document CHEMBL3232876, “Novel R-(+)-limonene-based thiosemicarbazones and their antitumor activity against human tumor cell lines” (Eur J Med Chem, 2014).
Activity calls are given as the source filed them. The calls are words filed in the database; no cut-off is given here.

System: not listed separately
Assay: Growth inhibition of human NCI-ADR-RES cells after 48 hrs by sulforhodamine B assay
Type: functional
Settings: not given
In short: (§1)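 Tumour lines from NCI and Vero from the Rio de Janeiro Cell Bank, grown in RPMI 1640 with 5% fetal bovine serum, with penicillin:streptomycin added to experimental cultures. Each compound was tested at four 10-fold dilutions; sulforhodamine B staining at time zero and 48 h. Proliferation was calculated against T0 and drug-free controls, and GI50 came from sigmoidal regression of the concentration-response curves. Representative experiment in triplicate.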

Compound | GI50 [µM] | TGI [µM]
CC1=CC[C@H](C(C)(C)NC(=S)N/N=C/c2cccs2)CC1 | 13.6 | 41
CC1=CC[C@H](C(C)(C)NC(=S)N/N=C/c2ccc(O)cc2)CC1 | 82.1 | > 100
CC1=CC[C@H](C(C)(C)NC(=S)N/N=C/c2ccccc2Cl)CC1 | 75 | > 100
CC1=CC[C@H](C(C)(C)NC(=S)N/N=C/c2ccccc2[N+](=O)[O-])CC1 | 19.2 | > 100

System: HT-29
Assay: Growth inhibition of human HT-29 cells after 48 hrs by sulforhodamine B assay
Type: functional
Settings: HT-29, 48 h
In short: as §1

Compound | GI50 [µM] | TGI [µM]
CC1=CC[C@H](C(C)(C)NC(=S)N/N=C/c2cccs2)CC1 | 17.8 | 57.8
CC1=CC[C@H](C(C)(C)NC(=S)N/N=C/c2ccc(O)cc2)CC1 | > 100 | > 100
CC1=CC[C@H](C(C)(C)NC(=S)N/N=C/c2ccccc2Cl)CC1 | 71.3 | > 100
CC1=CC[C@H](C(C)(C)NC(=S)N/N=C/c2ccccc2[N+](=O)[O-])CC1 | 7.9 | 70.8

System: MCF7
Assay: Growth inhibition of human MCF7 cells after 48 hrs by sulforhodamine B assay
Type: functional
Settings: MCF7, 48 h
In short: as §1

Compound | GI50 [µM] | TGI [µM]
CC1=CC[C@H](C(C)(C)NC(=S)N/N=C/c2cccs2)CC1 | 4.8 | 11.5
CC1=CC[C@H](C(C)(C)NC(=S)N/N=C/c2ccc(O)cc2)CC1 | > 100 | > 100
CC1=CC[C@H](C(C)(C)NC(=S)N/N=C/c2ccccc2Cl)CC1 | 11 | 98.3
CC1=CC[C@H](C(C)(C)NC(=S)N/N=C/c2ccccc2[N+](=O)[O-])CC1 | 1.2 | 94.7

System: not listed separately
Assay: Growth inhibition of human UACC62 cells after 48 hrs by sulforhodamine B assay
Type: functional
Settings: UACC-62, 48 h
In short: as §1

Compound | GI50 [µM] | TGI [µM]
CC1=CC[C@H](C(C)(C)NC(=S)N/N=C/c2cccs2)CC1 | 2.6 | 19
CC1=CC[C@H](C(C)(C)NC(=S)N/N=C/c2ccc(O)cc2)CC1 | > 100 | > 100
CC1=CC[C@H](C(C)(C)NC(=S)N/N=C/c2ccccc2Cl)CC1 | 19.3 | 98
CC1=CC[C@H](C(C)(C)NC(=S)N/N=C/c2ccccc2[N+](=O)[O-])CC1 | 10.6 | 92.2

System: NCI-H460
Assay: Growth inhibition of human NCI-H460 cells after 48 hrs by sulforhodamine B assay
Type: functional
Settings: NCI-H460, 48 h
In short: as §1

Compound | GI50 [µM] | TGI [µM]
CC1=CC[C@H](C(C)(C)NC(=S)N/N=C/c2cccs2)CC1 | 10.8 | 20.8
CC1=CC[C@H](C(C)(C)NC(=S)N/N=C/c2ccc(O)cc2)CC1 | > 100 | > 100
CC1=CC[C@H](C(C)(C)NC(=S)N/N=C/c2ccccc2Cl)CC1 | 64.5 | 81
CC1=CC[C@H](C(C)(C)NC(=S)N/N=C/c2ccccc2[N+](=O)[O-])CC1 | 5 | 32.7

System: U-251
Assay: Growth inhibition of human U251 cells after 48 hrs by sulforhodamine B assay
Type: functional
Settings: U-251, 48 h
In short: as §1

Compound | GI50 [µM] | TGI [µM]
CC1=CC[C@H](C(C)(C)NC(=S)N/N=C/c2cccs2)CC1 | 13.5 | 27.4
CC1=CC[C@H](C(C)(C)NC(=S)N/N=C/c2ccc(O)cc2)CC1 | > 100 | > 100
CC1=CC[C@H](C(C)(C)NC(=S)N/N=C/c2ccccc2Cl)CC1 | 80.6 | > 100
CC1=CC[C@H](C(C)(C)NC(=S)N/N=C/c2ccccc2[N+](=O)[O-])CC1 | 20.2 | > 100

System: Vero
Assay: (§2) Growth inhibition of African green monkey Vero cells after 48 hrs by sulforhodamine B assay
Type: cell-based
Settings: chlorocebus sabaeus, vero, 48 h
In short: as §1

Compound | TGI [µM]
CC1=CC[C@H](C(C)(C)NC(=S)N/N=C/c2cccs2)CC1 | 13.4
CC1=CC[C@H](C(C)(C)NC(=S)N/N=C/c2ccc(O)cc2)CC1 | > 100
CC1=CC[C@H](C(C)(C)NC(=S)N/N=C/c2ccccc2Cl)CC1 | > 100
CC1=CC[C@H](C(C)(C)NC(=S)N/N=C/c2ccccc2[N+](=O)[O-])CC1 | > 100

System: not listed separately
Assay: as §2
Type: cell-based
Settings: chlorocebus sabaeus, Vero cells
In short: as §1

Compound | GI50 at 48 h [µM]
CC1=CC[C@H](C(C)(C)NC(=S)N/N=C/c2cccs2)CC1 | 10.1
CC1=CC[C@H](C(C)(C)NC(=S)N/N=C/c2ccc(O)cc2)CC1 | > 100
CC1=CC[C@H](C(C)(C)NC(=S)N/N=C/c2ccccc2Cl)CC1 | 74.6
CC1=CC[C@H](C(C)(C)NC(=S)N/N=C/c2ccccc2[N+](=O)[O-])CC1 | 21.6

System: K562
Assay: Growth inhibition of human K562 cells after 48 hrs by sulforhodamine B assay
Type: functional
Settings: K562, 48 h
In short: as §1

Compound | GI50 [µM] | TGI [µM]
CC1=CC[C@H](C(C)(C)NC(=S)N/N=C/c2cccs2)CC1 | 17.6 | > 100
CC1=CC[C@H](C(C)(C)NC(=S)N/N=C/c2ccc(O)cc2)CC1 | > 100 | > 100
CC1=CC[C@H](C(C)(C)NC(=S)N/N=C/c2ccccc2Cl)CC1 | 5.6 | 66.2
CC1=CC[C@H](C(C)(C)NC(=S)N/N=C/c2ccccc2[N+](=O)[O-])CC1 | 0.3 | > 100

System: not listed separately
Assay: Growth inhibition of human OVCAR3 cells after 48 hrs by sulforhodamine B assay
Type: functional
Settings: OVCAR-3, 48 h
In short: as §1

Compound | GI50 [µM] | TGI [µM]
CC1=CC[C@H](C(C)(C)NC(=S)N/N=C/c2cccs2)CC1 | 13.1 | 35.1
CC1=CC[C@H](C(C)(C)NC(=S)N/N=C/c2ccc(O)cc2)CC1 | > 100 | > 100
CC1=CC[C@H](C(C)(C)NC(=S)N/N=C/c2ccccc2Cl)CC1 | 15.1 | 83.6
CC1=CC[C@H](C(C)(C)NC(=S)N/N=C/c2ccccc2[N+](=O)[O-])CC1 | 8.5 | 25.8

System: 786-0
Assay: Growth inhibition of human 786-0 cells after 48 hrs by sulforhodamine B assay
Type: functional
Settings: 786-0, 48 h
In short: as §1

Compound | GI50 [µM] | TGI [µM]
CC1=CC[C@H](C(C)(C)NC(=S)N/N=C/c2cccs2)CC1 | 11.5 | 26.7
CC1=CC[C@H](C(C)(C)NC(=S)N/N=C/c2ccc(O)cc2)CC1 | > 100 | > 100
CC1=CC[C@H](C(C)(C)NC(=S)N/N=C/c2ccccc2Cl)CC1 | 85.5 | > 100
CC1=CC[C@H](C(C)(C)NC(=S)N/N=C/c2ccccc2[N+](=O)[O-])CC1 | 68.5 | > 100

System: PC-3
Assay: Growth inhibition of human PC3 cells after 48 hrs by sulforhodamine B assay
Type: functional
Settings: PC-3, 48 h
In short: as §1

Compound | GI50 [µM] | TGI [µM]
CC1=CC[C@H](C(C)(C)NC(=S)N/N=C/c2cccs2)CC1 | 17.8 | 62.8
CC1=CC[C@H](C(C)(C)NC(=S)N/N=C/c2ccc(O)cc2)CC1 | 0.6 | 53.8
CC1=CC[C@H](C(C)(C)NC(=S)N/N=C/c2ccccc2Cl)CC1 | 0.05 | 0.7
CC1=CC[C@H](C(C)(C)NC(=S)N/N=C/c2ccccc2[N+](=O)[O-])CC1 | 1.7 | 6.4

System: PC-3
Assay: Cytotoxicity against human PC3 cells assessed as cell death after 48 hrs by sulforhodamine B assay
Type: functional
Settings: not given
In short: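 NCI-supplied tumour cells in RPMI 1640 with 5% fetal bovine serum; experimental cultures also had penicillin:streptomycin. Cells were exposed for 48 h to four 10-fold concentrations (0.25 to 250 […]), with readings at time zero and at 48 h. LC50 (concentration giving 50% cell death) came from sigmoidal regression of concentration–response curves.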

Compound | Activity
CC1=CC[C@H](C(C)(C)NC(=S)N/N=C/c2ccccc2[N+](=O)[O-])CC1 | Active
